Test results as given in ChEMBL document CHEMBL1914317, “Triazole ring-opening leads to the discovery of potent nonsteroidal 17β-hydroxysteroid dehydrogenase type 2 inhibitors” (Eur J Med Chem, 2011).
The source made the active and inactive calls. The rule behind the calls is not given here.

Target: T1, 17-beta-hydroxysteroid dehydrogenase type 1 (Homo sapiens) (UniProt P14061)
T1 sequence (whole entry): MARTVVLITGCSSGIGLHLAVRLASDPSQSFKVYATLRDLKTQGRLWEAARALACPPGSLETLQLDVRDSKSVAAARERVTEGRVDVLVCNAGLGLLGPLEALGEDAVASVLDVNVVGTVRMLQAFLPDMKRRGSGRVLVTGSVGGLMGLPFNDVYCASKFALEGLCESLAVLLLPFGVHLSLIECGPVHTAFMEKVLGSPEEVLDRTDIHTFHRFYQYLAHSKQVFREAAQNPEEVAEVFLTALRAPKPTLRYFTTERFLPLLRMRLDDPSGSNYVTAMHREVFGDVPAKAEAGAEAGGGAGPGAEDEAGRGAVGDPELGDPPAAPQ
Test: Inhibition of human placental 17beta-HSD1 using [2,4,6,7-3H]-estrone as substrate at 1 uM after 10 mins by radio flow detector-based HPLC analysis in presence of NADH as cofactor
Settings: not given
In short: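 Placental enzyme from the cytosolic fraction after ammonium sulfate precipitation. Incubated with NADH 500 µM, test compound and unlabelled plus [3H]-E1 (500 nM final), 10 min at 37 °C. Stopped, extracted, and steroids separated by HPLC with radioflow detection, as for the type 2 assay.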

inhibition | Compound
inactive | COc1cccc(CN(C)C(=O)c2ccc(-c3ccccc3OC)s2)c1
inactive | COc1cccc(CN(C)C(=O)c2ccc(-c3ccc(C#N)cc3)s2)c1
inactive | COc1ccc(-c2cccc(C(=O)N(C)Cc3cccc(OC)c3)c2)cc1
inactive | CN(C(=O)Cc1cccc(O)c1)c1cccc(-c2ccc(O)cc2)c1

Target: T2, 17-beta-hydroxysteroid dehydrogenase type 2 (Homo sapiens) (UniProt P37059)
T2 sequence (whole entry): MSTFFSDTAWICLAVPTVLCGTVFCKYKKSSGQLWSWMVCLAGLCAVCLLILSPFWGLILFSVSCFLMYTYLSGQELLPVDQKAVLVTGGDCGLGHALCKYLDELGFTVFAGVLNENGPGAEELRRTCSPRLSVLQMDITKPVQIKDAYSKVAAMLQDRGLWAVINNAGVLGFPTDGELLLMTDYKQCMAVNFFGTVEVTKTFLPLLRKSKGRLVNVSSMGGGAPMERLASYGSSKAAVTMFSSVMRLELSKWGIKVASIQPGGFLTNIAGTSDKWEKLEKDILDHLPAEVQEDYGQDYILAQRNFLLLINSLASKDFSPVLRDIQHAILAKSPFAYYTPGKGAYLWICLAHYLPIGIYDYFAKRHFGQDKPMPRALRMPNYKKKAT
Test: Inhibition of human placental 17beta-HSD2 assessed as formation of [2,4,6,7-3H]-estrone using [2,4,6,7-3H]-estradiol as substrate at 1 uM after 20 mins by radio flow detector-based HPLC analysis in presence of NAD+ as cofactor
Settings: not given

inhibition | Compound
49% | COc1cccc(CN(C)C(=O)c2ccc(-c3ccccc3OC)s2)c1
inactive | COc1cccc(CN(C)C(=O)c2ccc(-c3ccc(C#N)cc3)s2)c1
11% | COc1ccc(-c2cccc(C(=O)N(C)Cc3cccc(OC)c3)c2)cc1
39% | CN(C(=O)Cc1cccc(O)c1)c1cccc(-c2ccc(O)cc2)c1

Compound | inhibition
C[C@]12CC[C@@H]3c4ccc(O)cc4CC[C@H]3[C@@H]1CC[C@@]21CCCC(=O)O1 | 65%

Target: T2, 17-beta-hydroxysteroid dehydrogenase type 2 (Homo sapiens)
Test: Inhibition of 17beta-HSD2
Settings: concentration not given here
In short: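 Human placental microsomal fraction (150,000 g) with NAD+ 1500 µM, 37 °C, in 50 mM phosphate buffer containing 20% glycerol and 1 mM EDTA; DMSO 1% final. Started with unlabelled plus [3H]-E2 (500 nM final), run 20 min, stopped with HgCl2, ether-extracted. E1/E2 separated by HPLC with radioflow detection; % conversion = E1/(E1+E2)×100. At least three independent experiments.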

inhibition | Compound
42% | Cn1nc(-c2cccc(O)c2)nc1-c1ccc(-c2cccc(O)c2)cc1
30% | Cn1nc(-c2cccc(O)c2)nc1-c1ccc(-c2cccc(O)c2)s1

Compound | inhibition
C[C@]12CC[C@@H]3c4ccc(O)cc4CC[C@H]3[C@@H]1CC[C@@]21CCCC(=O)O1 | 62%

Target: T3, Estrogen receptor (Homo sapiens) (UniProt P03372)
T3 sequence (whole entry): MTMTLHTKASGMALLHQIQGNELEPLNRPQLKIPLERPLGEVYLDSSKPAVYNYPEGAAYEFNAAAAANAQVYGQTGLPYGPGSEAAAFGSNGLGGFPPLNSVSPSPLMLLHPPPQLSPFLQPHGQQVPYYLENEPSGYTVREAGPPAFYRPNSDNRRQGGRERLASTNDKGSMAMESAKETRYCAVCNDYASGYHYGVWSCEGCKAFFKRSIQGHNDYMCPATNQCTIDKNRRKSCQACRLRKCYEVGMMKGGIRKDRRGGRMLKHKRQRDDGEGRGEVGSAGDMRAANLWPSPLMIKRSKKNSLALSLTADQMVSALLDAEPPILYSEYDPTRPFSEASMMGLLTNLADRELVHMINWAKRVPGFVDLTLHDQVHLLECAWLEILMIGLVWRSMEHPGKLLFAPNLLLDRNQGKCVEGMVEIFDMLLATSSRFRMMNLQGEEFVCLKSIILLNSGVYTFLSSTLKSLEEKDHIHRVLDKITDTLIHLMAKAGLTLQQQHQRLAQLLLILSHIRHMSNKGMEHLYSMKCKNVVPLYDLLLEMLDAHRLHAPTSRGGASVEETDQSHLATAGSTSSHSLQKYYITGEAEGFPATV
Test: Displacement of [3H]estradiol from human recombinant ERalpha assessed as relative binding affinity after 1 hr by liquid scintillation counting relative to estradiol
Settings: not given
In short: (§1)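 Recombinant human ERα or ERβ (0.25 pmol) incubated with [3H]-E2 (10 nM) plus test compound, 1 h at room temperature; compound in DMSO (5% final). Nonspecific binding defined with diethylstilbestrol (10 µM). Receptor–ligand complexes captured on hydroxyapatite, washed, resuspended in ethanol, counted by liquid scintillation.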

RBA | Compound
< 0.1% | COc1ccc(-c2ccc(C(=O)N(C)Cc3ccccc3)s2)cc1
< 0.1% | COc1ccc(-c2ccc(C(=O)N(C)Cc3cccc(O)c3)s2)cc1
< 0.1% | COc1cccc(CN(C)C(=O)c2cccc(-c3cccc(OC)c3)c2)c1
< 0.1% | Cc1cccc(-c2ccc(C(=O)N(C)Cc3cccc(O)c3)s2)c1
< 0.1% | CN(Cc1cccc(O)c1)C(=O)c1ccc(-c2cccc(O)c2F)s1
< 0.1% | COc1cccc(CN(C)C(=O)c2ccc(-c3cccc(OC)c3)s2)c1
< 0.1% | COc1cccc(CN(C)C(=O)c2ccc(-c3cccc(C)c3)cc2)c1
< 0.1% | COc1cccc(CN(C)C(=O)c2ccc(-c3ccccc3)s2)c1
< 0.1% | CN(Cc1cccc(O)c1)C(=O)c1ccc(-c2cccc(O)c2)s1
< 0.1% | CN(Cc1cccc(O)c1)C(=O)c1cccc(-c2ccc(O)cc2)c1
< 0.1% | COc1cccc(CN(C)C(=O)c2ccc(-c3cccc(OC)c3)cc2)c1
< 0.1% | COc1cccc(-c2ccc(C(=O)N(C)Cc3ccccc3)s2)c1
< 0.1% | COc1ccc(-c2ccc(C(=O)N(C)Cc3cccc(OC)c3)s2)cc1
< 0.1% | CN(Cc1cccc(O)c1)C(=O)c1ccc(-c2ccc(C#N)cc2)s1
< 0.1% | CN(Cc1cccc(O)c1)C(=O)c1ccc(-c2cccc(O)c2)cc1
< 0.1% | CN(Cc1ccccc1)C(=O)c1ccc(-c2ccc(O)cc2)s1

RBA | Compound
< 0.1% | CN(Cc1cccc(O)c1)C(=O)c1ccc(-c2ccccc2O)s1
< 0.1% | CN(Cc1cccc(O)c1)C(=O)c1cccc(-c2cccc(O)c2)c1
< 0.1% | COc1cccc(CN(C)C(=O)c2ccc(-c3ccccc3OC)s2)c1
< 0.1% | CN(Cc1cccc(O)c1)C(=O)c1ccc(-c2ccc(F)cc2)s1
< 0.1% | COc1cccc(CN(C)C(=O)c2ccc(-c3ccc(C#N)cc3)s2)c1
< 0.1% | COc1ccc(-c2cccc(C(=O)N(C)Cc3cccc(OC)c3)c2)cc1
< 0.1% | CN(Cc1cccc(O)c1)C(=O)c1ccc(-c2cccc(F)c2)s1
< 0.1% | Cc1cccc(-c2ccc(C(=O)N(C)Cc3cccc(O)c3)cc2)c1
< 0.1% | COc1ccccc1-c1ccc(C(=O)N(C)Cc2ccccc2)s1
< 0.1% | COc1cccc(-c2ccc(C(=O)N(C)Cc3cccc(O)c3)s2)c1F
< 0.1% | CN(Cc1cccc(O)c1)C(=O)c1ccc(-c2ccc(O)cc2)s1
< 0.1% | CN(Cc1cccc(O)c1)C(=O)c1ccc(-c2cccc(N(C)C)c2)s1
< 0.1% | CN(Cc1ccccc1)C(=O)c1ccc(-c2ccccc2O)s1
< 0.1% | CN(C(=O)Cc1cccc(O)c1)c1cccc(-c2ccc(O)cc2)c1
< 0.1% | CN(Cc1cccc(O)c1)C(=O)c1ccc(-c2ccccc2)s1
< 0.1% | CN(Cc1ccccc1)C(=O)c1ccc(-c2cccc(O)c2)s1

Compound | RBA
C[C@]12CC[C@@H]3c4ccc(O)cc4CC[C@H]3[C@@H]1CC[C@@]21CCCC(=O)O1 | < 0.1%

Target: T4, 17-beta-hydroxysteroid dehydrogenase type 1 (Homo sapiens, UniProt P14061)
T4 sequence (P14061 whole entry): T1 sequence (whole entry)
Test: Inhibition of human placental 17beta-HSD1 using [2,4,6,7-3H]-estrone as substrate after 10 mins by radio flow detector-based HPLC analysis in presence of NADH as cofactor
Settings: not given
In short: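 Enzyme was the ammonium sulfate–precipitated cytosolic fraction of fresh homogenised human placenta. It was incubated at 37 °C for 10 min with NADH (500 µM), inhibitor, and unlabelled plus [3H]-E1 (final 500 nM, 0.15 µCi). Reaction stopped with HgCl2, then ether extraction. E1/E2 were separated by HPLC with radioflow detection.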

IC50 | Compound
5450 nM | CN(Cc1cccc(O)c1)C(=O)c1ccc(-c2cccc(O)c2)s1

Target: T5, 17-beta-hydroxysteroid dehydrogenase type 2 (Homo sapiens, UniProt P37059)
T5 sequence (P37059 whole entry): T2 sequence (whole entry)
Test: Inhibition of human placental 17beta-HSD2 assessed as formation of [2,4,6,7-3H]-estrone using [2,4,6,7-3H]-estradiol as substrate after 20 mins by radio flow detector-based HPLC analysis in presence of NAD+ as cofactor
Settings: not given

IC50 | Compound
50 nM | CN1C(=O)C[C@@H](c2ccccc2)[C@H]1[C@H](O)c1ccc(-c2cccnc2)s1

Target: Estrogen receptor beta (Homo sapiens) (UniProt Q92731)
Test: Displacement of [3H]estradiol from human recombinant ERbeta assessed as relative binding affinity after 1 hr by liquid scintillation counting relative to estradiol
Settings: not given
In short: as §1

Estrogen receptor beta (Homo sapiens), sequence (Q92731 whole entry): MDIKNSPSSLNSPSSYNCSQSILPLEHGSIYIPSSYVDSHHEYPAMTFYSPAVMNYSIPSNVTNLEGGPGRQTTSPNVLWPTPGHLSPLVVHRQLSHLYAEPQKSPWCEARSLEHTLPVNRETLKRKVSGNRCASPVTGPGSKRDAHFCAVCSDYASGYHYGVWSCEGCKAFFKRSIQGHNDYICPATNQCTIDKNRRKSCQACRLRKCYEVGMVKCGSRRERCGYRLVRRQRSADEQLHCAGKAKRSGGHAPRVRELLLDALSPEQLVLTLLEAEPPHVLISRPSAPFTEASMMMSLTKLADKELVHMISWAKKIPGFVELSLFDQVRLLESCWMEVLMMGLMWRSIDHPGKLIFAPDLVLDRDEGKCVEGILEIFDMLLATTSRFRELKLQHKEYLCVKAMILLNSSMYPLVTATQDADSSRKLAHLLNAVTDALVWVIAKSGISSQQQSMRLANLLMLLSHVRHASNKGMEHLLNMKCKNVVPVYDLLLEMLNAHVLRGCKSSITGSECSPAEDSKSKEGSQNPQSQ

RBA | Compound
< 0.1% | COc1ccc(-c2ccc(C(=O)N(C)Cc3ccccc3)s2)cc1
< 0.1% | COc1ccc(-c2ccc(C(=O)N(C)Cc3cccc(O)c3)s2)cc1
< 0.1% | COc1cccc(CN(C)C(=O)c2cccc(-c3cccc(OC)c3)c2)c1
< 0.1% | Cc1cccc(-c2ccc(C(=O)N(C)Cc3cccc(O)c3)s2)c1
< 0.1% | CN(Cc1cccc(O)c1)C(=O)c1ccc(-c2cccc(O)c2F)s1
< 0.1% | COc1cccc(CN(C)C(=O)c2ccc(-c3cccc(OC)c3)s2)c1
< 0.1% | COc1cccc(CN(C)C(=O)c2ccc(-c3cccc(C)c3)cc2)c1
< 0.1% | COc1cccc(CN(C)C(=O)c2ccc(-c3ccccc3)s2)c1
< 0.1% | CN(Cc1cccc(O)c1)C(=O)c1ccc(-c2cccc(O)c2)s1
< 0.1% | CN(Cc1cccc(O)c1)C(=O)c1cccc(-c2ccc(O)cc2)c1
< 0.1% | COc1cccc(CN(C)C(=O)c2ccc(-c3cccc(OC)c3)cc2)c1
< 0.1% | COc1cccc(-c2ccc(C(=O)N(C)Cc3ccccc3)s2)c1
< 0.1% | COc1ccc(-c2ccc(C(=O)N(C)Cc3cccc(OC)c3)s2)cc1
< 0.1% | CN(Cc1cccc(O)c1)C(=O)c1ccc(-c2ccc(C#N)cc2)s1
< 0.1% | CN(Cc1cccc(O)c1)C(=O)c1ccc(-c2cccc(O)c2)cc1
< 0.1% | CN(Cc1ccccc1)C(=O)c1ccc(-c2ccc(O)cc2)s1

RBA | Compound
< 0.1% | CN(Cc1cccc(O)c1)C(=O)c1ccc(-c2ccccc2O)s1
< 0.1% | CN(Cc1cccc(O)c1)C(=O)c1cccc(-c2cccc(O)c2)c1
< 0.1% | COc1cccc(CN(C)C(=O)c2ccc(-c3ccccc3OC)s2)c1
< 0.1% | CN(Cc1cccc(O)c1)C(=O)c1ccc(-c2ccc(F)cc2)s1
< 0.1% | COc1cccc(CN(C)C(=O)c2ccc(-c3ccc(C#N)cc3)s2)c1
< 0.1% | COc1ccc(-c2cccc(C(=O)N(C)Cc3cccc(OC)c3)c2)cc1
< 0.1% | CN(Cc1cccc(O)c1)C(=O)c1ccc(-c2cccc(F)c2)s1
< 0.1% | Cc1cccc(-c2ccc(C(=O)N(C)Cc3cccc(O)c3)cc2)c1
< 0.1% | COc1ccccc1-c1ccc(C(=O)N(C)Cc2ccccc2)s1
< 0.1% | COc1cccc(-c2ccc(C(=O)N(C)Cc3cccc(O)c3)s2)c1F
< 0.1% | CN(Cc1cccc(O)c1)C(=O)c1ccc(-c2ccc(O)cc2)s1
< 0.1% | CN(Cc1cccc(O)c1)C(=O)c1ccc(-c2cccc(N(C)C)c2)s1
< 0.1% | CN(Cc1ccccc1)C(=O)c1ccc(-c2ccccc2O)s1
< 0.1% | CN(C(=O)Cc1cccc(O)c1)c1cccc(-c2ccc(O)cc2)c1
< 0.1% | CN(Cc1cccc(O)c1)C(=O)c1ccc(-c2ccccc2)s1
< 0.1% | CN(Cc1ccccc1)C(=O)c1ccc(-c2cccc(O)c2)s1

Compound | RBA
C[C@]12CC[C@@H]3c4ccc(O)cc4CC[C@H]3[C@@H]1CC[C@@]21CCCC(=O)O1 | < 0.1%

Organism: Homo sapiens
Test: Selectivity ratio of IC50 for human placental 17beta-HSD1 to IC50 for human placental 17beta-HSD2
Settings: not given

Ratio IC50 | Compound
> 250 | COc1ccc(-c2ccc(C(=O)N(C)Cc3cccc(O)c3)s2)cc1
65 | Cc1cccc(-c2ccc(C(=O)N(C)Cc3cccc(O)c3)s2)c1
> 250 | COc1cccc(CN(C)C(=O)c2ccc(-c3cccc(OC)c3)s2)c1
> 375 | COc1cccc(CN(C)C(=O)c2ccc(-c3cccc(C)c3)cc2)c1
14 | CN(Cc1cccc(O)c1)C(=O)c1ccc(-c2cccc(O)c2)s1
20 | CN(Cc1cccc(O)c1)C(=O)c1ccc(-c2ccccc2O)s1
8 | CN(Cc1cccc(O)c1)C(=O)c1cccc(-c2cccc(O)c2)c1
10 | CN(Cc1cccc(O)c1)C(=O)c1ccc(-c2cccc(F)c2)s1
73 | COc1cccc(-c2ccc(C(=O)N(C)Cc3cccc(O)c3)s2)c1F
15 | CN(Cc1cccc(O)c1)C(=O)c1ccc(-c2ccc(O)cc2)s1
75 | CN(Cc1cccc(O)c1)C(=O)c1ccc(-c2cccc(N(C)C)c2)s1
